{"data": "Assay results of several laboratories", "read-out": "microbial growth", "note": "Protocols differ between the studies behind these lines."}
{"Compound": "Cc1ccc2nc(-c3ccc([N+](=O)[O-])cc3)n(Cc3ccccc3)c2c1", "organism": "Aspergillus niger", "system": "ATCC16404", "MIC": "256 µg/mL"}
{"Compound": "CCCCCCCCCCCCCCN1CCNCC1", "organism": "Lodderomyces parapsilosis", "system": "ATCC22019", "MIC": "0.975 µg/mL"}
{"Compound": "Cc1ccc2nc(-c3ccc([N+](=O)[O-])cc3)[nH]c2c1", "organism": "Aspergillus niger", "system": "ATCC16404", "MIC": "512 µg/mL"}
{"Compound": "CCCCCCCCCCN1CCNCC1", "organism": "Lodderomyces parapsilosis", "test": "broth dilution", "system": "ATCC22019", "setting": "48 h", "MIC": "15.6 µg/mL"}
{"Compound": "Cc1ccc(C)n1-c1ccc(-c2nnc(-c3ccc(N(C)C)cc3)[nH]2)cc1", "organism": "Aspergillus niger", "test": "broth dilution", "system": "ATCC6275", "MIC": "62.5 µg/mL"}
{"Compound": "O=C1NN=C(N=Cc2ccc(O)c(O)c2)C1=NNn1c(-c2ccccc2)nc2ccccc2c1=O", "organism": "Aspergillus niger", "test": "broth dilution", "MIC": "107 µM"}
{"Compound": "CCOc1ccc(-c2nc3ccccc3n2Cc2ccccc2)cc1", "organism": "Aspergillus niger", "system": "ATCC16404", "MIC": "256 µg/mL"}
{"Compound": "Cc1ncc([N+](=O)[O-])n1CCO", "organism": "Bacteroides fragilis", "test": "agar dilution", "setting": "48 h", "MIC": "1 µg/mL"}
{"Compound": "Cc1ccc(C)n1-c1ccc(-c2nnco2)cc1", "organism": "Aspergillus niger", "test": "broth dilution", "system": "ATCC6275", "MIC": "125 µg/mL"}
{"Compound": "CC1=NN(CNc2ccc(Cl)cc2)C(=O)C1=NNn1c(-c2ccccc2)nc2ccccc2c1=O", "organism": "Aspergillus niger", "test": "broth dilution", "MIC": "51.5 µM"}
{"Compound": "O=[N+]([O-])c1cccc(-c2nc3ccccc3[nH]2)c1", "organism": "Aspergillus niger", "system": "ATCC16404", "MIC": "512 µg/mL"}
{"Compound": "O=C1/C(=C/c2cc(O)c(O)c(O)c2)Oc2cccc(O)c21", "organism": "Lodderomyces parapsilosis", "test": "broth dilution", "MIC": "16 µg/mL"}
{"Compound": "C=CCn1c(-c2ccc(OC)c(OC)c2)nc2ccccc21", "organism": "Aspergillus niger", "system": "ATCC16404", "MIC": "512 µg/mL"}
{"Compound": "CC(=O)c1ccc(-c2ccc3oc(C(=O)c4cc(O)c(O)c(O)c4)cc3c2)cc1", "organism": "Lodderomyces parapsilosis", "test": "broth dilution", "MIC": "2 to 4 µg/mL"}
{"Compound": "CCCCCCCCCCCCCN1CCNCC1", "organism": "Lodderomyces parapsilosis", "test": "broth dilution", "system": "ATCC22019", "setting": "48 h", "MIC": "1.95 µg/mL"}
{"Compound": "CCc1cc(Nc2cc(=O)n(CCCCO)c(=O)[nH]2)ccc1C", "organism": "Bacteroides fragilis", "test": "agar dilution", "setting": "48 h", "MIC": "> 32 µg/mL"}
{"Compound": "Cc1ccc2nc(-c3ccc(Cl)cc3)[nH]c2c1", "organism": "Aspergillus niger", "system": "ATCC16404", "MIC": "256 µg/mL"}
{"Compound": "Fc1ccc(C2(Cn3cncn3)CO2)c(F)c1 (stereo not shown)", "organism": "Lodderomyces parapsilosis", "test": "broth dilution", "system": "ATCC22019", "setting": "48 h", "MIC": "> 31.3 µg/mL"}
{"Compound": "C=CCn1c(-c2ccc(Cl)cc2)nc2ccccc21", "organism": "Aspergillus niger", "system": "ATCC16404", "MIC": "512 µg/mL"}
{"Compound": "CCCCCCCCCCN1CCN(CC(O)(Cn2cncn2)c2ccc(F)cc2F)CC1 (stereo not shown)", "organism": "Lodderomyces parapsilosis", "test": "broth dilution", "system": "ATCC22019", "setting": "48 h", "MIC": "0.015 µg/mL"}
{"Compound": "CC1=NN(CNc2ccc(C(=O)O)cc2)C(=O)C1=NNn1c(-c2ccccc2)nc2ccccc2c1=O", "organism": "Aspergillus niger", "test": "broth dilution", "MIC": "50.5 µM"}
{"Compound": "CCCCCCCCCCCCCCN1CCOCC1", "organism": "Lodderomyces parapsilosis", "test": "broth dilution", "system": "ATCC22019", "setting": "48 h", "MIC": "> 31.3 µg/mL"}
{"Compound": "O=c1[nH]c(NCc2ccc(Cl)c(Cl)c2)nc2ncn(CCN3CCOCC3)c12", "organism": "Bacteroides fragilis", "test": "agar dilution", "setting": "48 h", "MIC": "> 32 µg/mL"}
{"Compound": "Cc1ccc(C)n1-c1ccc(C(=O)NNC=O)cc1", "organism": "Aspergillus niger", "test": "broth dilution", "system": "ATCC6275", "MIC": "250 µg/mL"}
{"Compound": "CC[C@H](C)C[C@H](C)CCCCCCCCC(=O)N[C@H]1C[C@@H](O)[C@@H](NCCN)NC(=O)[C@@H]2[C@@H](O)CCN2C(=O)[C@H]([C@H](O)CCN)NC(=O)[C@H]([C@H](O)[C@@H](O)c2ccc(O)cc2)NC(=O)[C@@H]2C[C@@H](O)CN2C(=O)[C@H]([C@@H](C)O)NC1=O", "organism": "Lodderomyces parapsilosis", "test": "broth dilution", "system": "ATCC22019", "setting": "48 h", "MIC": "1.95 µg/mL"}
{"Compound": "Cc1ccc2nc(-c3ccc([N+](=O)[O-])cc3)n(Cc3ccccc3Cl)c2c1", "organism": "Aspergillus niger", "system": "ATCC16404", "MIC": "128 µg/mL"}
{"Compound": "CCCCCCCCCCCCN1CCNCC1", "organism": "Lodderomyces parapsilosis", "test": "broth dilution", "system": "ATCC22019", "setting": "48 h", "MIC": "1.95 µg/mL"}
{"Compound": "Cc1ccc(C)n1-c1ccc(-c2nnc(-c3ccccc3Cl)[nH]2)cc1", "organism": "Aspergillus niger", "test": "broth dilution", "system": "ATCC6275", "MIC": "8 µg/mL"}
